In assay [1] the test system is MDA-MB-231. As to the kind of experiment: Induction of apoptosis in human MDA-MB-231 cells assessed as loss of mitochondrial membrane potential at 2 uM after 24 hrs by rhodamine-123 -based spectrofluorometric analysis relative to control. It is filed as functional. The essentials: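 MDA-MB-231 cells were plated at 5×10^5 cells/mL in 6-well plates, left to adhere overnight, then treated 24 h at 1, 2 and 4 μM. Cells were trypsinized, washed in PBS and loaded with rhodamine-123 (10 μg/mL) in PBS for 30 min at room temperature. After two PBS washes, fluorescence was read by spectrofluorometer (ex 480/em 530 nm). Loss is expressed against control; three independent experiments in triplicate.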

Assay [2] deals with MDA-MB-231. As to the kind of experiment: Induction of apoptosis in human MDA-MB-231 cells assessed as increase in cleaved PARP expression after 24 hrs by Western blot analysis. It is filed as functional, cell-based. The method, boiled down:
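MDA-MB-231 treated at 1, 2 or 4 µM for 24 h. Whole-cell extracts prepared in RIPA buffer. Blots probed with rabbit anti-caspase-3, anti-Bcl2 and anti-β-actin (1:1000) and anti-Bax (1:500), then HRP secondaries and ECL detection. Membranes stripped and reprobed. Bands quantified by densitometry as fold change versus control. Mean ± SEM, n=3.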
Background: In western blotting, separated proteins are transferred to a membrane and probed.

The test system of assay [3] is MDA-MB-231. As to the kind of experiment: Induction of apoptosis in human MDA-MB-231 cells assessed as viable cells at 4 uM after 24 hrs by Annexin V-FITC/propidium iodide-staining based FACS analysis (reference value: 89.5 %). In kind it is functional. The note with it: MDA-MB-231, 24 h, read-out: Activity. (In flow cytometry, cells or beads pass a laser one at a time.)

With `CC(C)n1c(/C=C2/C(=O)Nc3ccc(Br)cc32)nc2ccccc21`, the Activity in assay [1] is 32.5%; in assay [2], “Dose-dependent effect”. The viability at 4 µM in assay [3] worked out at 65.3%.

Source of the values: ChEMBL document CHEMBL3865824, “New (E)-1-alkyl-1H-benzo[d]imidazol-2-yl)methylene)indolin-2-ones: Synthesis, in vitro cytotoxicity evaluation and apoptosis inducing studies” (Eur J Med Chem, 2016).
